Measured values taken from ChEMBL document CHEMBL3526048, “In vitro metabolism of rivoglitazone, a novel peroxisome proliferator-activated receptor γ agonist, in rat, monkey, and human liver microsomes and freshly isolated hepatocytes” (Drug Metab Dispos, 2011).

Tests used:
[1] = Retention time of the compound by LC-MS/MS analysis; type: physicochemical
Procedure, shortened: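 LC-MS/MS used a YMC-Pack ODS-A column (1.5 × 150 mm, 5 μm) at 30°C, 0.1 ml/min. Mobile phase was water and acetonitrile, each with 0.01% TFA. Gradient: 12→60% B over 30 min, →90% B over 5 min, hold 5 min. Detection was UV 220 nm with positive ESI Q-TOF (capillary 3300 V, cone 45 V), collision energy 20 eV and xenon as collision gas.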

[2] = biological target: T1, Cytochrome P450 3A5 (Homo sapiens, UniProt P20815); assay: Activity of human CYP3A5 expressed in microsomes isolated from baculovirus infected insect cell assessed as enzyme-mediated compound formation treated with [14C]-rivoglitazone at 20 uM after 2 hrs by radio-HPLC/LC-MS/MS analysis in presence of NADPH-generating system; type: ADME
Procedure, shortened: (§1)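 cDNA-expressed human CYP3A5 in baculovirus-insect-cell microsomes (1 mg/ml protein) was incubated with [¹⁴C]rivoglitazone (20 μM) in 50 mM potassium phosphate (pH 7.4) or 100 mM Tris-HCl (pH 7.5). NADPH-generating system: 2 mM NADP⁺, 20 mM glucose 6-phosphate, 2 units/ml G6PDH, 10 mM MgCl₂. Incubation ran 2 h at 37°C with shaking; insect-cell control supersomes served as control. Acetonitrile stop, supernatant concentrated, then radio-HPLC, LC-MS and LC-MS/MS.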

[3] = biological target: T2, UDP-glucuronosyltransferase 1A7 (Homo sapiens, UniProt Q9HAW7); assay: Activity of human UGT1A7 expressed in microsomes isolated from baculovirus infected insect cell assessed as enzyme-mediated (2S,3S,4S,5R,6R)-6-((1-carboxy-2-(4-((6-methoxy-1-methyl-1H-benzo[d]imidazol-2-yl)methoxy)phenyl)ethylthio)carbonylamino)-3,4,5-trihydroxytetrahydro-2H-pyran-2-carboxylic acid formation at 20 uM after 4 hrs by radio-HPLC/LC-MS/MS analysis in presence of UDPGA; type: ADME
T2 sequence (Q9HAW7 whole entry): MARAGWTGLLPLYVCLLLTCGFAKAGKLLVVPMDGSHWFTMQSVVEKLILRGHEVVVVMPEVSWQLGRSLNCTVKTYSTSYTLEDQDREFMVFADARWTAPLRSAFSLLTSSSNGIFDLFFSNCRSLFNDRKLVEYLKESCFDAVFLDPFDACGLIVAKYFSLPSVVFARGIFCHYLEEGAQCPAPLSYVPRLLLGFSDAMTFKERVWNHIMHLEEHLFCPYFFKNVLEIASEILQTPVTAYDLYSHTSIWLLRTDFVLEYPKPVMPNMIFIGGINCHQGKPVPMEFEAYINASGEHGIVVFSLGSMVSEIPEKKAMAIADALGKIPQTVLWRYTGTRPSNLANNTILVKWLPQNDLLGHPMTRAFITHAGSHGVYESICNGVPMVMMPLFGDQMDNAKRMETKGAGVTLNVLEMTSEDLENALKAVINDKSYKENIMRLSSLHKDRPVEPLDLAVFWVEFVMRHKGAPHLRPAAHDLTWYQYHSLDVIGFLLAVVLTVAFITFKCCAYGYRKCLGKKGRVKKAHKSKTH

[4] = Drug metabolism in cynomolgus monkey liver microsomes assessed as formation of 2-amino-3-((1-carboxy-2-(4-((6-methoxy-1-methyl-1H-benzo[d]imidazol-2-yl)methoxy)phenyl)ethyl)disulfanyl)propanoic acid at 20 uM by radio-HPLC/LC-MS/MS analysis; type: ADME, Macaca fascicularis
[5] = Drug metabolism in cynomolgus monkey liver microsomes assessed as formation of 2-hydroxy-3-(4-((6-methoxy-1-methyl-1H-benzo[d]imidazol-2-yl)methoxy)phenyl)propanamide at 20 uM after 2 hrs by radio-HPLC/LC-MS/MS analysis in presence of NADPH-generating system and NADPH-generating system/SAM; type: ADME, Macaca fascicularis
[6] = biological target: T3, UDP-glucuronosyltransferase 1A4 (Homo sapiens, UniProt P22310); assay: Activity of human UGT1A4 expressed in microsomes isolated from baculovirus infected insect cell assessed as enzyme-mediated 2-mercapto-3-(4-((6-methoxy-1-methyl-1H-benzo[d]imidazol-2-yl)methoxy)phenyl)propanoic acid formation at 20 uM after 4 hrs by radio-HPLC/LC-MS/MS analysis in presence of UDPGA; type: ADME
T3 sequence (P22310 whole entry): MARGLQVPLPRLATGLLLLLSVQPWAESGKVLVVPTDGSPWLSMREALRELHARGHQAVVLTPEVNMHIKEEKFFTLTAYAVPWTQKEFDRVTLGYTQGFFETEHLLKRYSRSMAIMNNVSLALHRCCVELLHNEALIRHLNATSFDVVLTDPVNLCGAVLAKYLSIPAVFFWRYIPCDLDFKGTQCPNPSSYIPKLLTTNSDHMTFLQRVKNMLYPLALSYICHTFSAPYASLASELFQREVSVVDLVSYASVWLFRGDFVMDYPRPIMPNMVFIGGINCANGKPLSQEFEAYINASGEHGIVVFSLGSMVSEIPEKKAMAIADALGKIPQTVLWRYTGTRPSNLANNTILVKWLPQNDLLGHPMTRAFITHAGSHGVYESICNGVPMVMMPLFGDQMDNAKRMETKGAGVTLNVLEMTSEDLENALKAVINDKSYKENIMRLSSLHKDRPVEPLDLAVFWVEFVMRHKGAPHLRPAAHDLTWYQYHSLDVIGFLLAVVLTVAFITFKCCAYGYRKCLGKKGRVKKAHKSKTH

[7] = Drug metabolism in human hepatocytes assessed as formation of 2-hydroxy-3-(4-((6-methoxy-1-methyl-1H-benzo[d]imidazol-2-yl)methoxy)phenyl)propanamide at 30 uM after 3 hrs by radio-HPLC/LC-MS/MS analysis in presence of NADPH-generating system and NADPH-generating system/SAM; type: ADME, cell-based, Hepatocyte
[8] = biological target: T1, Cytochrome P450 3A5; assay: Activity of human CYP3A5 expressed in microsomes isolated from baculovirus infected insect cell assessed as enzyme-mediated 2-mercapto-3-(4-((6-methoxy-1-methyl-1H-benzo[d]imidazol-2-yl)methoxy)phenyl)propanamide formation at 20 uM after 2 hrs by radio-HPLC/LC-MS/MS analysis in presence of NADPH-generating system and NADPH-generating system/SAM; type: ADME; procedure, shortened: as §1
[9] = biological target: T2, UDP-glucuronosyltransferase 1A7; assay: Activity of human UGT1A7 expressed in microsomes isolated from baculovirus infected insect cell assessed as enzyme-mediated (2S,3S,4S,5R,6R)-3,4,5-trihydroxy-6-(5-(4-((6-methoxy-1-methyl-1H-benzo[d]imidazol-2-yl)methoxy)benzyl)-2,4-dioxothiazolidin-3-yl)tetrahydro-2H-pyran-2-carboxylic acid formation at 20 uM after 4 hrs by radio-HPLC/LC-MS/MS analysis in presence of UDPGA; type: ADME

T1 sequence (P20815 whole entry): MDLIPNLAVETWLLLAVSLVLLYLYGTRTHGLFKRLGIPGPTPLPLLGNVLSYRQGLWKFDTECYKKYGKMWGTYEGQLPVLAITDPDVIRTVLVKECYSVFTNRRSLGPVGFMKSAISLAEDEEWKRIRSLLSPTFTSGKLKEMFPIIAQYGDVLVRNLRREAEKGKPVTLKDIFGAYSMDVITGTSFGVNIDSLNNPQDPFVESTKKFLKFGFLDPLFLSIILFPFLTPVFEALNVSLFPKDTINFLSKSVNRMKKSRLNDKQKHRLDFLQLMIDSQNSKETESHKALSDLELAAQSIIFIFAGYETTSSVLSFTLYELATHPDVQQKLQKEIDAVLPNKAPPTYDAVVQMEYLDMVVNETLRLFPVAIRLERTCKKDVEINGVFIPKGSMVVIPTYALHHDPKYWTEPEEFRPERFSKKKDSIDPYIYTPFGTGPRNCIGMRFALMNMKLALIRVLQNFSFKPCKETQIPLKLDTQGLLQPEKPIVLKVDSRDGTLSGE

Retention_time [1] [min]	Drug metabolism [2]	Drug metabolism [3]	Drug metabolism [4]	Drug metabolism [5]	Drug metabolism [6]	Drug metabolism [7]	Drug metabolism [8]	Drug metabolism [9]	Compound
23.9	metabolite_detected	–	–	–	–	–	–	–	COc1ccc2nc(COc3ccc(CC(S)C(=O)O)cc3)n(C)c2c1 (centres undefined)
–	–	metabolite_not_detected	metabolite_not_detected	metabolite_detected	metabolite_not_detected	metabolite_not_detected	metabolite_detected	metabolite_not_detected	COc1ccc2nc(COc3ccc(C[14CH]4SC(=O)NC4=O)cc3)n(C)c2c1.Cl (racemic)
